According to ChEMBL document CHEMBL1154743, “A novel potent nicotinamide phosphoribosyltransferase inhibitor synthesized via click chemistry” (J Med Chem, 2010):

Legend:
[1] = tested on: A549; test: Growth inhibition of human A549 cells by sulforhodamine B assay; format: functional
[2] = tested on: BT-549; test: Growth inhibition of human BT549 cells by sulforhodamine B assay; format: functional
[3] = tested on: SF-295; test: Growth inhibition of human SF295 cells by sulforhodamine B assay; format: functional
[4] = tested on: UACC-257; test: Growth inhibition of human UACC257 cells by sulforhodamine B assay; format: functional
[5] = tested on: TK-10; test: Growth inhibition of human TK10 cells by sulforhodamine B assay; format: functional
[6] = tested on: MDA-MB-468; test: Growth inhibition of human MDA-MB-468 cells by sulforhodamine B assay; format: functional
[7] = tested on: HCT-15; test: Growth inhibition of human HCT15 cells by sulforhodamine B assay; format: functional
[8] = tested on: MDA-MB-435; test: Growth inhibition of human MDA-MB-435 cells by sulforhodamine B assay; format: functional
[9] = tested on: KM12; test: Growth inhibition of human KM12 cells by sulforhodamine B assay; format: functional
[10] = tested on: LOX IMVI; test: Growth inhibition of human LOXIMVI cells by sulforhodamine B assay; format: functional
[11] = tested on: SNB-19; test: Growth inhibition of human SNB19 cells by sulforhodamine B assay; format: functional
[12] = tested on: HOP-92; test: Growth inhibition of human HOP92 cells by sulforhodamine B assay; format: functional
[13] = tested on: SH-SY5Y; test: Cytotoxicity against human SH-SY5Y cells assessed as reduction of total cellular NAD(P) level at 300 nM relative to control; format: functional; set-up: scale not given: the % may be the effect or the level left
Summary of the method: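 Total cellular NAD levels in SH-SY5Y cells screened at a single fixed concentration of 300 nM. Expressed relative to control, n = 10.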

[14] = tested on: SH-SY5Y; test: Cytotoxicity against human SH-SY5Y cells assessed as reduction of total cellular NAD(P) level; format: functional, cell-based
[15] = tested on: OVCAR-4; test: Growth inhibition of human OVCAR4 cells by sulforhodamine B assay; format: functional
[16] = tested on: SK-MEL-5; test: Growth inhibition of human SK-MEL-5 cells by sulforhodamine B assay; format: functional; details: read-out: LC50 (the source's name)
[17] = tested on: ACHN; test: Growth inhibition of human ACHN cells by sulforhodamine B assay; format: functional
[18] = tested on: M14; test: Growth inhibition of human M14 cells by sulforhodamine B assay; format: functional
[19] = tested on: HCC 2998; test: Growth inhibition of human HCC2998 cells by sulforhodamine B assay; format: functional
[20] = Growth inhibition of human […] cells by sulforhodamine B assay; format: functional
[21] = read-out: LC50 (the source's name)

In the case of O=C(CCCCCCCn1cc(-c2cccnc2)nn1)Nc1ccccc1-c1ccccc1, the GI50 [1] is reported as 2.1 µM, the TGI [1] is reported as > 100 µM and the CC50 [1, 21] is reported as > 100 µM. The GI50 [2] was 1.7 µM, the TGI [2] was 39.3 µM and the CC50 [2, 21] was > 100 µM. The GI50 [3] was 0.655 µM, the TGI [3] was > 100 µM and the CC50 [3, 21] was > 100 µM. For the same compound, the GI50 [4] was 13.3 µM, the TGI [4] was 30.3 µM and the CC50 [4, 21] was 69.3 µM. The GI50 [5] was 18.2 µM, the TGI [5] was > 100 µM and the CC50 [5, 21] was > 100 µM. The GI50 [6] was 7.34 µM, the TGI [6] was > 100 µM and the CC50 [6, 21] was > 100 µM. The GI50 [7] was 0.257 µM, the TGI [7] was > 100 µM and the CC50 [7, 21] was > 100 µM. The GI50 [8] was 0.399 µM, the TGI [8] was 13.3 µM and the CC50 [8, 21] was > 100 µM. The GI50 [9] was 1.03 µM, the TGI [9] was 27.2 µM and the CC50 [9, 21] was > 100 µM. For the same compound, the GI50 [10] was 10.1 µM, the TGI [10] was > 100 µM and the CC50 [10, 21] was > 100 µM. For the same compound, the GI50 [11] was 0.45 µM, the TGI [11] was > 100 µM and the CC50 [11, 21] was > 100 µM. The GI50 [12] was 97.4 µM, the TGI [12] was > 100 µM and the CC50 [12, 21] was > 100 µM. The Activity [13] was 9.9%, the IC50 [14] was 0.003 µM and the GI50 [15] was 31.6 µM. For the same compound, the TGI [15] was > 100 µM, the CC50 [15, 21] was > 100 µM and the CC50 [16] was 42.4 µM. The GI50 [17] was 18.7 µM, the TGI [17] was > 100 µM and the CC50 [17, 21] was > 100 µM. The GI50 [18] was 0.166 µM, the TGI [18] was 20.7 µM and the CC50 [18, 21] was > 100 µM. For the same compound, the GI50 [19] was 0.7 µM, the TGI [19] was > 100 µM and the CC50 [19, 21] was > 100 µM. The GI50 [20] was 0.913 µM and the TGI [20] was 60.6 µM.
